Source: ChEMBL document CHEMBL1133540, “4-Aminoquinolines: novel nociceptin antagonists with analgesic activity” (J Med Chem, 2000)

How the values were obtained:
Nociceptin receptor [1] = biological target: T1, Nociceptin receptor (Homo sapiens, UniProt P41146); assay: Ability to displace [3H]nociceptin ( 0.5 nM ) binding from Opioid receptor like 1 expressed in HeLa cells.; format: cell-based
Procedure, shortened: (§1)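 Membranes from HeLa cells expressing human ORL1 (25 μg protein/mL) in 50 mM Tris pH 8.5 with 2 mM EDTA, 0.1 mM p-aminophenylmethanesulfonyl fluoride and 2 mg/mL BSA. Incubated 30 min at room temperature with 0.5 nM [3H]nociceptin and varied compound concentrations. Bound radioactivity was collected by filtration and counted by scintillation. Nonspecific binding was set with 1 μM unlabeled nociceptin.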

Nociceptin receptor [2] = biological target: T1, Nociceptin receptor; assay: Compound was evaluated for its ability to displace [3H]nociceptin ( 0.5 nM ) binding from Opioid receptor like 1 expressed in HeLa cells; format: cell-based
Procedure, shortened: as §1, with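 “nociceptin. Ki reported as mean ± SE, n=3-6.” for “nociceptin.”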

Nociceptin receptor [3] = biological target: T1, Nociceptin receptor; assay: Percent inhibition of [3H]nociceptin ( 0.5 nM ) binding at 10 uM
Procedure, shortened: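 Single-point test at 10 μM compound against 0.5 nM [3H]nociceptin binding to human ORL1 in HeLa cell membranes. Buffer was Tris pH 8.5 with EDTA, protease inhibitor and BSA; incubation 30 min at room temperature. Filtration and scintillation counting. Specific binding = total minus binding in 1 μM unlabeled nociceptin. Read-out was percent inhibition.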

[4] = Effect of compound on nociceptin-induced allodynia :Values are the mean ( SE of allodynia score at 20 min.; format: functional
Procedure, shortened: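 Male ICR mice, 4 weeks old, unanesthetized; nociceptin (50 pg/5 μL) injected intrathecally. Test compound 0.3 mg/kg suspended in 0.5% methyl cellulose, or vehicle as control, given orally 60 min before nociceptin. Allodynia score read at 20 min; mean ± SE, n = 9; Mann–Whitney U-test versus nociceptin-alone control.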

[5] = biological target: Delta-type opioid receptor (Homo sapiens, UniProt P41143); assay: Inhibition of [3H]naltrindole (0.55 nM) binding from human Opioid receptor delta 1 expressed in CHO-K1 cells.; format: cell-based
Procedure, shortened: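 Human δ-opioid receptor from CHO-K1 membranes in 50 mM Tris-HCl pH 7.4, 5 mM MgCl2, 10% sucrose. Incubated 1 h at room temperature with 0.55 nM [3H]naltrindole and varied compound concentrations. Filter-bound radioactivity counted. 10 μM naloxone defined nonspecific binding. Ki as mean ± SE, n=3.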

[6] = biological target: Kappa-type opioid receptor (Homo sapiens, UniProt P41145); assay: Inhibition of [3H][…] (0.55 nM) binding from human Opioid receptor kappa 1
Mu-type opioid receptor = Mu-type opioid receptor (Homo sapiens, UniProt P35372); assay: Inhibition of [3H]diprenorphine (0.33 nM) binding from human Opioid receptor mu 1 expressed in CHO-K1 cells.; format: cell-based
Procedure, shortened: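 CHO-K1 membranes expressing human μ-opioid receptor in 50 mM Tris-HCl pH 7.4 with 5 mM MgCl2 and 10% sucrose. Incubated 2.5 h at room temperature with 0.33 nM [3H]diprenorphine over a compound concentration range. Filtration and scintillation counting. Nonspecific binding defined with 10 μM naloxone. Ki given as mean ± SE, n=3.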

[7] = Effect of compound on nociceptin-induced allodynia :Values are the mean ( SE of allodynia score at 20 min. significantly different from control (nociceptin alone) by the Mann-Whitney U-test.; format: functional

T1 sequence (P41146 whole entry): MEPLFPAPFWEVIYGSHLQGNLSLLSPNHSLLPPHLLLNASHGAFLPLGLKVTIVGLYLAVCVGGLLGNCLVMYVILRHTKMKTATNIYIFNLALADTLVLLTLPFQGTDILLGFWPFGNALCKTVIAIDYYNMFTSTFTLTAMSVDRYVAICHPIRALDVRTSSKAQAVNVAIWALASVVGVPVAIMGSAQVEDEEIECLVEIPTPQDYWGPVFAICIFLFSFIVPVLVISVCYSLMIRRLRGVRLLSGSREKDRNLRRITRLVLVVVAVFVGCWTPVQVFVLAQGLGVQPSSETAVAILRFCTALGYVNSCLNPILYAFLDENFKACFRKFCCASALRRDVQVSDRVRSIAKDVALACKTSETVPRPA
Chain of Kappa-type opioid receptor (P41145 whole entry): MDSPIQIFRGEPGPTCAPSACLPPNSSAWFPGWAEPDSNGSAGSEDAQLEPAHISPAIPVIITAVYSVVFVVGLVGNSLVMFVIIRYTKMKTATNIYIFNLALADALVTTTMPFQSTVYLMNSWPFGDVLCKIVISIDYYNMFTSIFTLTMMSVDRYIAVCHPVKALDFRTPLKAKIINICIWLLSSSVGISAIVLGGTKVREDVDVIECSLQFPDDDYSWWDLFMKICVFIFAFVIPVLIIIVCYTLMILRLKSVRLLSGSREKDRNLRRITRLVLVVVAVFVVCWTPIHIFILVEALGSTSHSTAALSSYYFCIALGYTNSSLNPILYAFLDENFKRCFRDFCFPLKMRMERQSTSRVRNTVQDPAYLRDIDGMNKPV
Chain of Delta-type opioid receptor (P41143 whole entry): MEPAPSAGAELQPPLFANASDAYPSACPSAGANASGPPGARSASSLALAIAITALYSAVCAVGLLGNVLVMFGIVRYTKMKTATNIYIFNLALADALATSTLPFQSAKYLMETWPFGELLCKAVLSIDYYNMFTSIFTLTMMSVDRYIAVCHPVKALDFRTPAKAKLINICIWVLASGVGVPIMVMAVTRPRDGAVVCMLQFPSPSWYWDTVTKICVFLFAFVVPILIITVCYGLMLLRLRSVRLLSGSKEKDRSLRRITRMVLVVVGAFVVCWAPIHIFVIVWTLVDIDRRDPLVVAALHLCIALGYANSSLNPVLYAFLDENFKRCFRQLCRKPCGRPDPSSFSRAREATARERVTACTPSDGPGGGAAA
Chain of Mu-type opioid receptor (P35372 whole entry): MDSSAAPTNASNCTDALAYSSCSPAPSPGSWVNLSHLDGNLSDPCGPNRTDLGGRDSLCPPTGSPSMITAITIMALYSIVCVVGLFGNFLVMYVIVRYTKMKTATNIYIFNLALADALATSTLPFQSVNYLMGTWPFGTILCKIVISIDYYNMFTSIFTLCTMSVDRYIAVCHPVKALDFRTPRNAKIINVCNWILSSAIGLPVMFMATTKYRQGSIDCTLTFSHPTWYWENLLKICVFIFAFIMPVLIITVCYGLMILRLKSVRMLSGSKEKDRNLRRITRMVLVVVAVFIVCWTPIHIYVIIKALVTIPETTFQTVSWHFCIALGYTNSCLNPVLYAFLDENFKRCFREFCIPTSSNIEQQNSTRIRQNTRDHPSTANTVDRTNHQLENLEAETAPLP

SMILES | Ki (Nociceptin receptor [1]) [nM] | inhibition (Nociceptin receptor [3]) [%] | other results
Cc1cc(N)c2cc(NC(=O)c3ccccc3COc3cccc(Cl)c3)ccc2n1 | 20.4 |  | 
Cc1cc(N)c2cc(NC(=O)c3ccccc3COc3ccccc3)ccc2n1 |  | 93.6 | Ki (Nociceptin receptor [2]): 50.7 nM
CC(C)C[C@H](NC(=O)[C@H](CCCCN)NC(=O)[C@H](CCCNC(=N)N)NC(=O)[C@H](C)NC(=O)[C@H](CO)NC(=O)[C@H](CCCCN)NC(=O)[C@H](CCCNC(=N)N)NC(=O)[C@H](C)NC(=O)CNC(=O)[C@@H](NC(=O)[C@H](Cc1ccccc1)NC(=O)CNC(=O)CNC(=O)[C@@H](N)Cc1ccccc1)[C@@H](C)O)C(=O)N[C@@H](C)C(=O)N[C@@H](CC(N)=O)C(=O)N[C@@H](CCC(N)=O)C(=O)O |  |  | Allodynia score [4]: 7.11
CCc1cc(N)c2cc(NC(=O)c3ccccc3COc3ccc(Cl)cc3)ccc2n1 | 1.8 |  | 
CCc1ccc(OCc2ccccc2C(=O)Nc2ccc3nc(C)cc(N)c3c2)cc1 | 8.2 |  | Ki [5]: 8650 nM; Ki [6]: 1060 nM; Ki (Mu-type opioid receptor): 103 nM
Cc1cc(N)c2cc(NC(=O)c3ccccc3COc3ccc(C(F)(F)F)cc3)ccc2n1 | 1.8 |  | 
Cc1cc(N)c2cc(NC(=O)c3ccccc3-c3ccccc3)ccc2n1 | 369 | 51.7 | 
Cc1ccc(OCc2ccccc2C(=O)Nc2ccc3nc(C)cc(N)c3c2)cc1 | 7 |  | 
Cc1cc(N)c2cc(NC(=O)c3ccccc3COc3ccc(N)cc3)ccc2n1 | 82.4 |  | 
Cc1cc(N)c2cc(NC(=O)c3ccc(CCc4ccccc4)cc3)ccc2n1 |  | 48.4 | 
Cc1cc(N)c2cc(NC(=O)c3ccccc3COc3ccc(O)cc3)ccc2n1 | 46.7 |  | 
Cc1cc(N)c2cc(NC(=O)c3cccc(CCc4ccccc4)c3)ccc2n1 |  | 23 | 
Cc1cc2ccc(NC(=O)c3ccccc3COc3ccc(Cl)cc3)cc2c(N)n1 | 37.3 |  | 
CCCc1cc(N)c2cc(NC(=O)c3ccccc3COc3ccc(Cl)cc3)ccc2n1 | 1.8 |  | 
Cc1cc(N)c2cc(NC(=O)c3ccccc3CCCc3ccccc3)ccc2n1 | 121 | 98 | 
Cc1cc(N)c2cc(NC(=O)c3ccccc3COc3ccc(Br)cc3)ccc2n1 | 2.6 |  | 
Cc1ccc(CCc2ccccc2C(=O)Nc2ccc3nc(C)cc(N)c3c2)cc1 | 88.5 |  | 
Cc1cc(N)c2cc(NC(=O)c3ccccc3)ccc2n1 |  | 32.9 | 
Cc1cc(N)c2cc(NC(=O)c3ccccc3COc3ccc(Cl)cc3)ccc2n1 | 2.2 |  | 
Nc1ccnc2ccc(NC(=O)c3ccccc3COc3ccc(Cl)cc3)cc12 | 85.6 |  | 
CC(C)C[C@H](NC(=O)[C@H](CCCCN)NC(=O)[C@H](CCCN=C(N)N)NC(=O)[C@H](C)NC(=O)[C@H](CO)NC(=O)[C@H](CCCCN)NC(=O)[C@H](CCCN=C(N)N)NC(=O)[C@H](C)NC(=O)CNC(=O)[C@@H](NC(=O)[C@H](Cc1ccccc1)NC(=O)CNC(=O)CNC(=O)[C@@H](N)Cc1ccccc1)[C@@H](C)O)C(=O)N[C@@H](C)C(=O)N[C@@H](CC(N)=O)C(=O)N[C@@H](CCC(N)=O)C(=O)O.CCc1ccc(OCc2ccccc2C(=O)Nc2ccc3nc(C)cc(N)c3c2)cc1 |  |  | Allodynia score [7]: < 3.11
Cc1cc(N)c2cc(NC(=O)c3ccccc3CCc3ccccc3)ccc2n1 |  | 90.5 | Ki (Nociceptin receptor [2]): 79.9 nM
Cc1cc(N)c2cc(NC(=O)c3ccccc3Cc3ccccc3)ccc2n1 |  | 45.4 | 
